Source: article PMC3923119 (Osteoporosis International, 2013)
Where two headings read alike, the source gives them in different places.

Legend:
[1] = system: postmenopausal women with osteoporosis; assay: Adverse events; type: in vivo, human; details: 56.5 μg once weekly for 24 weeks
Procedure, shortened: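 Japanese postmenopausal women with osteoporosis, aged 60–79, at four centres. Test compound (PTH peptide) 56.5 μg given s.c. weekly for 24 weeks, with daily calcium 610 mg, vitamin D 400 IU and magnesium 30 mg. Physicians recorded adverse events and classified them by MedDRA 12.0 system organ class.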

[2] = system: healthy postmenopausal women; details: day 7 after single injection of 56.5 μg; cited from earlier work
[3] = cited from earlier work
[4] = system: postmenopausal women with osteoporosis; assay: Changes in bone turnover markers; type: in vivo, human
Procedure, shortened: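 Women aged 60–79 received 56.5 μg test compound s.c. weekly for 24 weeks. In weeks 0, 4, 12 and 24, dosing followed 0 h sampling at 0800, with serum/urine taken at 0, 2, 4, 6, 8, 12 and 24 h. Osteocalcin was measured by IRMA, P1NP by RIA, urinary NTX by ELISA, plus urinary DPD. Read-outs were mean (±SE) percent change from 0 h or week 0, paired t test.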

[5] = system: postmenopausal women with osteoporosis; assay: Changes in calcium metabolism; type: in vivo, human
Procedure, shortened: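 Weekly s.c. 56.5 μg test compound for 24 weeks, in osteoporotic women aged 60–79 on calcium/vitamin D/magnesium supplements. Blood was drawn in weeks 0, 4, 12 and 24, with 0 h sampling at 0800 before dosing and further samples over 24 h. Corrected serum Ca and intact PTH (electrochemiluminescence immunoassay) are given as means±SE versus 0 h or week 0, paired t test.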

[6] = daily teriparatide, cited from earlier work
[7] = after 24 weeks, 56.5 μg once weekly
[8] = at 4 weeks, 56.5 μg once weekly, mean percent change, significant

CC[C@H](C)[C@H](NC(=O)[C@H](CCC(=O)O)NC(=O)[C@H](CO)NC(=O)[C@@H](NC(=O)[C@@H](N)CO)C(C)C)C(=O)N[C@@H](CCC(N)=O)C(=O)N[C@@H](CC(C)C)C(=O)N[C@@H](CCSC)C(=O)N[C@@H](Cc1cnc[nH]1)C(=O)N[C@@H](CC(N)=O)C(=O)N[C@@H](CC(C)C)C(=O)NCC(=O)N[C@@H](CCCCN)C(=O)N[C@@H](Cc1cnc[nH]1)C(=O)N[C@@H](CC(C)C)C(=O)N[C@@H](CC(N)=O)C(=O)N[C@@H](CO)C(=O)N[C@@H](CCSC)C(=O)N[C@@H](CCC(=O)O)C(=O)N[C@@H](CCCN=C(N)N)C(=O)N[C@H](C(=O)N[C@@H](CCC(=O)O)C(=O)N[C@@H](Cc1c[nH]c2ccccc12)C(=O)N[C@@H](CC(C)C)C(=O)N[C@@H](CCCN=C(N)N)C(=O)N[C@@H](CCCCN)C(=O)N[C@@H](CCCCN)C(=O)N[C@@H](CC(C)C)C(=O)N[C@@H](CCC(N)=O)C(=O)N[C@@H](CC(=O)O)C(=O)N[C@H](C(=O)N[C@@H](Cc1cnc[nH]1)C(=O)N[C@@H](CC(N)=O)C(=O)N[C@@H](Cc1ccccc1)C(=O)O)C(C)C)C(C)C [teriparatide, Human parathyroid hormone (PTH) 1–34]
Hypercalcemia [1]: not observed
serious AEs ([1]; 28 subjects): No serious AEs were observed
NTX decrease [2]: 10%
P1NP increase [2]: 10%
osteocalcin increase [2]: 5%
relative risk reduction in vertebral fractures ([3]; daily teriparatide): 65%
relative risk of non-vertebral fragility fracture ([3]; once-weekly teriparatide injection, 95 % CI, 0.24–1.84, p = 0.43): 0.67
relative risk reduction in vertebral fractures ([3]; once-weekly teriparatide): 80%
serum P1NP change after 24 weeks [4, 7]: did not increase significantly
serum osteocalcin change after 24 weeks [4, 7]: increased significantly
urinary DPD maximum value, 24 h percent change from 0 h ([4]; at 2 or 4 h after 56.5 μg injection, range of means over data collection weeks): 29.5 to 31.6%
urinary NTX maximum value, 24 h percent change from 0 h ([4]; at 4 or 6 h after 56.5 μg injection, range of means over data collection weeks): 41.2 to 67.4%
urinary DPD decrease from baseline (0 h values) ([4]; at 4 weeks, 56.5 μg once weekly, mean percent change): 17.8%
serum P1NP increase from baseline (0 h values) [4, 8]: 19.9%
serum osteocalcin increase from baseline (0 h values) [4, 8]: 26.8%
urinary NTX decrease from baseline (0 h values) [4, 8]: 14.8%
serum P1NP minimum value, 24 h percent change from 0 h ([4]; at 6 h after 56.5 μg injection, range of means over data collection weeks): −15.1 to −22.3%
serum corrected Ca level during the 24 week dosage period ([5]; 0 h values at 4 and 24 weeks versus 0 weeks, 56.5 μg once weekly, paired t test): decreased significantly
intact PTH level during the dosage period of 24 weeks ([5]; 0 h values at 12 and 24 weeks versus 0 weeks, 56.5 μg once weekly, paired t test): decreased significantly
serum intact PTH minimum concentration ([5]; at 2 or 6 h after 56.5 μg injection, range of means over data collection weeks): 25.6 to 28.3 pg/mL
bone formation marker increase ([6]; after 1 month): 105%
bone formation marker (serum PINP) increase ([6]; after 6 months): 218%
bone resorption marker (urinary NTX) increase ([6]; after 6 months): 58%
